Experimental data reported in BindingDB's records for doi:10.1016/j.ejmech.2011.01.042 (Ludwig-Maximilians-University Munich, 2011).
Structures can show the parent of a compound that is named as a salt.

Experiments:
[1] = target: T1, Sodium- and chloride-dependent GABA transporter 2 (Mus musculus, UniProt P31649); experiment: Inhibition of mouse GAT2-mediated [3H]GABA uptake expressed in human HEK cells
T1 sequence (P31649 whole entry): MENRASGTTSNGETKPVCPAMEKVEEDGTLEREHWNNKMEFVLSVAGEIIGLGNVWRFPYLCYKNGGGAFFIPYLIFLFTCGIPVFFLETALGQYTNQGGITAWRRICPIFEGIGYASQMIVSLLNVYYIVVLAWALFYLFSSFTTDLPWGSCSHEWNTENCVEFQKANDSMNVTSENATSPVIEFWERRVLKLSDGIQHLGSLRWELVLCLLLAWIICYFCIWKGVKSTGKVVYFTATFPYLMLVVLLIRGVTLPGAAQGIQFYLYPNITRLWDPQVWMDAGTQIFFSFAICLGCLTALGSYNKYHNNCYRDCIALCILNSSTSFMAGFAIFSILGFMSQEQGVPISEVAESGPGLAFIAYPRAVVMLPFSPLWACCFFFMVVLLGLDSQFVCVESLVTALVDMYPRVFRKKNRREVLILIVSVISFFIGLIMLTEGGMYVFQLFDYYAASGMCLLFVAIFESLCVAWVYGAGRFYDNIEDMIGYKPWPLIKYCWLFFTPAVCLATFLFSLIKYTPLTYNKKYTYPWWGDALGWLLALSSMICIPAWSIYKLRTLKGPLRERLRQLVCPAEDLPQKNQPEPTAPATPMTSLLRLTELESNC
Outline: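 The value is pIC50, given as mean ± SEM of three independent experiments, each run in triplicate. Where only two experiments were run, uptake is reported rather than pIC50.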

[2] = target: T2, Sodium- and chloride-dependent GABA transporter 3 (Mus musculus, UniProt P31650); experiment: Inhibition of mouse GAT3-mediated [3H]GABA uptake expressed in human HEK cells assessed as specific binding remaining at 1 mM
T2 sequence (P31650 whole entry): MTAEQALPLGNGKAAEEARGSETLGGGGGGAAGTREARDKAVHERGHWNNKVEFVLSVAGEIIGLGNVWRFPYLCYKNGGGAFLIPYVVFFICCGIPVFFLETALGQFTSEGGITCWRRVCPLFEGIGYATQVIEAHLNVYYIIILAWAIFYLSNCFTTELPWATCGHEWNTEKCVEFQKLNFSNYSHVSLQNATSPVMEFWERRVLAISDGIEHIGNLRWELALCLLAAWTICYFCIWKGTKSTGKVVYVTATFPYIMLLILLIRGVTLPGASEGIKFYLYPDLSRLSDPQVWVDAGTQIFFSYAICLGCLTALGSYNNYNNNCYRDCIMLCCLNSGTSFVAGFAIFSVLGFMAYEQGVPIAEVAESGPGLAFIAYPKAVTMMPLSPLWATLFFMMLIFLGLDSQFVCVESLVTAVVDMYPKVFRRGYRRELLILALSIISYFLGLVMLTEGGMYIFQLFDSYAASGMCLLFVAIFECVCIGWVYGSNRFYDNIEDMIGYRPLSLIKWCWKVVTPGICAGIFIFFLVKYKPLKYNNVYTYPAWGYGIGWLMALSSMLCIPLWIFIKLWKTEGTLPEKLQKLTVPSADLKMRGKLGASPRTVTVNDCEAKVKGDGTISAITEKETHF

| IC50 [2] | SMILES | IC50 [1] |
| --- | --- | --- |
| – | COc1ccc(C2(O)CCN(CCCn3c4ccccc4c4ccccc43)CC2)cc1 [1-(3-(9H-carbazol-9-yl)propyl)-4-(4-methoxyphenyl)piperidin-4-ol] | 1.4 µM |
| – | Cc1ccsc1C(=CCCN(C)C1CCCc2o[nH]c(=O)c21)c1sccc1C (stereo not drawn) [4-((4,4-bis(3-methylthiophen-2-yl)but-3-enyl)(methyl)amino)-4,5,6,7-tetrahydrobenzo[d]isoxazol-3-ol] | 22 µM |
| 776 µM | O=C(O)CCCCCCn1ccnc1 [7-Imidazol-1-yl-heptanoic acid; hydrochloride] | – |
